Experimental data from ChEMBL document CHEMBL4834453, “Discovery of N-(6-(5-fluoro-2-(piperidin-1-yl)phenyl)pyridazin-3-yl)-1-(tetrahydro-2H-pyran-4-yl)methanesulfonamide as a brain-permeable and metabolically stable kynurenine monooxygenase inhibitor” (Bioorg Med Chem Lett, 2021).
In brackets after ≈: the same amount, converted by molar mass.

Legend:
[1] = Plasma concentration in cynomolgus monkey at 5 mg/kg, po measured after 2 hrs of administration; format: ADME, organism-based, Macaca fascicularis
How it was run: (§1)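 Cynomolgus monkeys (n=2) dosed orally. Blood and brain collected 2 h after dosing. Plasma (ng/mL) and striatum (ng/g) concentrations measured and the striatum/plasma ratio taken per animal and as the mean. Brain free concentration derived using protein binding ratio.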

[2] = Drug uptake in cynomolgus monkey striatum at 5 mg/kg, po measured after 2 hrs of administration; format: ADME, organism-based, Macaca fascicularis; conditions: read-out: Drug uptake; how it was run: as §1
[3] = Ratio of drug level in cynomolgus monkey striatum to plasma at 5 mg/kg, po measured after 2 hrs of administration
[4] = Metabolic stability in human liver microsomes assessed as intrinsic clearance incubated for 30 mins in presence of NADPH measured per mg protein; format: ADME, Microsome; conditions: for microsomal CLint: liver microsomes, read-out: CLH
How it was run: (§2)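 Compound incubated with human or rat hepatic microsomes plus NADPH at 37 °C for 30 min. Intrinsic clearance expressed as μL/min/mg protein.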

[5] = Metabolic stability in rat liver microsomes assessed as intrinsic clearance incubated for 30 mins in presence of NADPH measured per mg protein; format: ADME, Microsome; conditions: for microsomal CLint: liver microsomes, read-out: CLH; for CLH: microsomes, 0.5 h; how it was run: as §2
[6] = Glutathione reactivity assessed as dansylatedGSH-compound conjugate formation in presence of human liver microsomes by fluorescence detector based HPLC analysis; format: physicochemical
How it was run: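 Reactive metabolite trapping: compound incubated with dansylated glutathione and human liver microsomes. dGSH-conjugate quantified by HPLC with fluorescence detection and reported in μmol/L.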

[7] = Plasma concentration in mouse at 10 mg/kg, po; format: ADME, organism-based; conditions: in vivo
How it was run: (§3)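 Mouse PK after a single oral dose (2 mg/kg; 10 mg/kg where marked). Plasma concentration given in ng/mL and brain concentration in ng/g tissue. Brain/plasma ratio computed from these. Values given as mean ± spread.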

[8] = Solubility of the compound at pH 1.2; format: physicochemical; conditions: buffer
[9] = Solubility of the compound at pH 7.4; format: physicochemical; conditions: buffer
[10] = Half life in mouse; format: ADME, organism-based; conditions: in vivo
[11] = Clearance in mouse; format: ADME, organism-based; conditions: in vivo
[12] = Drug concentration in mouse brain at 10 mg/kg, po measured per gm of tissue; format: ADME, organism-based; conditions: in vivo; how it was run: as §3
[13] = Ratio of drug concentration in brain to plasma in mouse at 10 mg/kg, po; format: ADME, organism-based; conditions: read-out: BPR; how it was run: as §3
[14] = Plasma concentration in mouse at 2 mg/kg, po; format: ADME, organism-based; conditions: in vivo; how it was run: as §3
[15] = Ratio of drug concentration in brain to plasma in mouse at 2 mg/kg, po; format: ADME, organism-based; conditions: read-out: BPR; how it was run: as §3
[16] = Drug concentration in mouse brain at 2 mg/kg, po measured per gm of tissue; format: ADME, organism-based; conditions: in vivo; how it was run: as §3

microsomal CLint [4] | microsomal CLint [5] | Drug metabolism [6] | SMILES | further results
 |  |  | O=C(O)c1cc(-c2ccc(Cl)c(OC3CC3)c2)ncn1 | concentration at 2 h [1]: 15600 ng/mL; concentration at 2 h [2]: 64.8 ng/g; Kp at 2 h [3]: 0.004
1.07 µL/min/mg | 0.395 µL/min/mg | 0.000852 µmol/mL | Cc1ccc(S(=O)(=O)Nc2ccc(-c3ccccc3N3CCCCC3)nn2)cc1 | Cp [7]: 808 ng/mL; solubility [8]: 163 µg/mL (≈ 399 µM); solubility [9]: < 1 µg/mL; half-life [10]: 18 min; clearance [11]: 67 mL/min/kg; Ct [12]: 230 ng/g; Kp [13]: 0.28
 |  | 0 µmol/mL | COCCCS(=O)(=O)Nc1ccc(-c2cc(F)ccc2N2CCCCC2)nn1 | CLH ([4]; microsomes, 0.5 h): 0.026 µL/min/mg; CLH [5]: 0.045 µL/min/mg
0.478 µL/min/mg | 0.339 µL/min/mg | 0.000637 µmol/mL | Cc1ccc(S(=O)(=O)Nc2ccc(-c3c(F)cccc3N3CCCCC3)nn2)cc1 | Cp [14]: 284 ng/mL; Kp [15]: 0.28; Ct [16]: 79 ng/g
0.156 µL/min/mg | < 0.05 µL/min/mg | 0 µmol/mL | CCS(=O)(=O)Nc1ccc(-c2cc(F)ccc2N2CCCCC2)nn1 | 
0.178 µL/min/mg | 0.518 µL/min/mg | 0.000146 µmol/mL | Cc1ccc(S(=O)(=O)Nc2ccc(-c3cccc(F)c3N3CCCCC3)nn2)cc1 | 
0.569 µL/min/mg | 0.265 µL/min/mg | 0 µmol/mL | O=S(=O)(CC(F)(F)F)Nc1ccc(-c2cc(F)ccc2N2CCCCC2)nn1 | 
0.179 µL/min/mg |  | 0 µmol/mL | COCCS(=O)(=O)Nc1ccc(-c2cc(F)ccc2N2CCCCC2)nn1 | CLH [5]: 0.05 µL/min/mg
0.703 µL/min/mg | 1.6 µL/min/mg | 0.00049 µmol/mL | O=S(=O)(CC1CCCC1)Nc1ccc(-c2cc(F)ccc2N2CCCCC2)nn1 | 
0.139 µL/min/mg | 0.435 µL/min/mg | 0 µmol/mL | O=S(=O)(CC1CCCCO1)Nc1ccc(-c2cc(F)ccc2N2CCCCC2)nn1 (stereo unspecified) | 
0.179 µL/min/mg | 0.168 µL/min/mg | 0 µmol/mL | CCCS(=O)(=O)Nc1ccc(-c2cc(F)ccc2N2CCCCC2)nn1 | 
0.375 µL/min/mg | 0.483 µL/min/mg | 0.00011 µmol/mL | CC(C)CS(=O)(=O)Nc1ccc(-c2cc(F)ccc2N2CCCCC2)nn1 | 
